Assay results reported in ChEMBL document CHEMBL4138195, “Discovery of novel propargylamine-modified 4-aminoalkyl imidazole substituted pyrimidinylthiourea derivatives as multifunctional agents for the treatment of Alzheimer's disease” (Eur J Med Chem, 2018).
The source made the active and inactive calls. No cut-off for these calls is given here.

What was measured:
Mus musculus [1] = experiment: Reversal of scopolamine-induced dementia in ICR mouse assessed as decrease in escape latency time at 30 mg/kg, po administered 40 mins prior to scopolamine-challenge by water maze test; assay type: functional, organism-based
In short: (§1)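 Test compound as HCl salt, 30 mg/kg intragastric, given 40 min before scopolamine (4.5 mg/kg i.p.), which was given 20 min before the water maze. Escape latency and errors (entries into no-exit paths) recorded; mean ± SEM.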

in vitro = settings: PAMPA
Cortical neurone [2] = experiment: Cytotoxicity against E17 Sprague-Dawley rat primary cortical neurons at 10 to 30 uM after 24 hrs by MTT assay; assay type: cell-based
[3] = Antioxidant activity assessed as inhibition of Cu2+-mediated redox cycling induced hydroxyl radicals generation at 15 uM in presence of ascorbate by fluorescence assay
In short: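 Hydroxyl radicals from Cu(II) (5 µM) and ascorbate (150 µM), with deferoxamine 1 µM, in PBS (20 mM, 100 mM NaCl, pH 7.4, 0.1% methanol). Ligand at 15 µM, with EDTA as positive control. Conversion of coumarin-3-carboxylic acid (50 µM) to fluorescent 7-hydroxy-CCA followed at 37 °C (ex 395/em 450 nm). Run in triplicate.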

[4] = molecular target: T1, Amine oxidase [flavin-containing] A (Homo sapiens, UniProt P21397); experiment: Inhibition of recombinant human MAOA using p-tyramine as substrate preincubated for 15 mins followed by substrate addition measured after 15 mins by Amplex red reagent based fluorescence assay
T1 sequence (P21397 whole entry): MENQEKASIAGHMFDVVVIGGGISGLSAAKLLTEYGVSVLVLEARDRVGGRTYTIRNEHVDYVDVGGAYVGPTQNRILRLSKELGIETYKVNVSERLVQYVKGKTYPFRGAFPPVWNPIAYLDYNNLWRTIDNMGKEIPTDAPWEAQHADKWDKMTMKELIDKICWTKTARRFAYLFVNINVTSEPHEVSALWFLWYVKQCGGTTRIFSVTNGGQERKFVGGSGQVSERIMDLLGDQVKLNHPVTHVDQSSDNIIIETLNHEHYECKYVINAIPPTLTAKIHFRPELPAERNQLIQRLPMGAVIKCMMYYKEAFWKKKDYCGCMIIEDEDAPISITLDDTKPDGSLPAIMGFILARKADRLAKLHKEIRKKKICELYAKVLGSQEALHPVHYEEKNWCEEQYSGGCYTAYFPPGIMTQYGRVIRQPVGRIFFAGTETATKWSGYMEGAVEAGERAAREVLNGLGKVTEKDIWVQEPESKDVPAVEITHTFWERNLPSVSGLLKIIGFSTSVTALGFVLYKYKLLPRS

Mus musculus [5] = experiment: Reversal of scopolamine-induced dementia in ICR mouse assessed as decrease in frequent error incidences at 30 mg/kg, po administered 40 mins prior to scopolamine-challenge by water maze test; assay type: functional, organism-based; in short: as §1
Cortical neurone [6] = experiment: Cytotoxicity against E17 Sprague-Dawley rat primary cortical neurons at 100 uM after 24 hrs by MTT assay relative to donepezil; assay type: cell-based
In short: (§2)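 Primary cortical neurons from E17 SD rat embryos, trypsin-dissociated and cultured 9 days in neurobasal/B27 on poly-L-lysine (3×10^4 cells/well). Treated at 10, 30 and 100 µM for 24 h, with donepezil as reference. MTT (5 mg/mL, 10 µL) for 4 h at 37 °C, absorbance 490 nm, viability as % of vehicle-treated cells; mean ± SEM.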

[7] = Metal chelating activity assessed as compound-Cu2+ complex formation at 40 uM in presence of CuCl2 after 30 mins by UV-visible spectrophotometric analysis
In short: (§3)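 UV–vis spectra (200–500 nm) of compound at 40 µM final, alone or with CuCl2, FeSO4, FeCl3 or ZnCl2 (20 µM final), after 30 min in 20 mM HEPES, 150 mM NaCl, pH 7.4, at room temperature.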

Cortical neurone [8] = experiment: Cytotoxicity against E17 Sprague-Dawley rat primary cortical neurons at 100 uM after 24 hrs by MTT assay; assay type: cell-based; in short: as §2
Butyrylcholinesterase = Butyrylcholinesterase (Rattus norvegicus, UniProt Q9JKC1); experiment: Inhibition of BuChE in rat serum using butyrylthiocholine iodide as substrate after 20 mins by Ellman's method
[9] = molecular target: Amyloid-beta precursor protein (Homo sapiens) (UniProt P05067); experiment: Inhibition of amyloid beta (1 to 42) peptide (unknown origin) self aggregation-induced cytotoxicity in E17 Sprague-Dawley rat primary cortical neurons assessed as neuroprotective activity by measuring increase in cell viability at 1 uM after 24 hrs by MTT assay
In short: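 Rat E17 primary cortical neurons after 9 days in culture. Aβ1-42 samples, prepared as for the dot blot (± Cu2+, ± compound), added to the cultures at 1 µM for 24 h. Viability by MTT, normalized to the vehicle group. EGCG and clioquinol as positive controls.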

[10] = molecular target: T1, Amine oxidase [flavin-containing] A; experiment: Inhibition of recombinant human MAOA at 50 uM using p-tyramine as substrate preincubated for 15 mins followed by substrate addition measured after 15 mins by Amplex red reagent based fluorescence assay; settings: 0.25 h
In short: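 Recombinant human MAO-A (12.5 µg/mL) or MAO-B (75 µg/mL) preincubated 15 min at 37 °C with compound (diluted from 10 mM DMSO stock in 50 mM KH2PO4, pH 7.4). Amplex Red working solution added: 2 mM p-tyramine (MAO-A) or benzylamine (MAO-B), 2 U/mL HRP. After 15 min at 37 °C, fluorescence read (ex 545/em 590), background from enzyme-free wells subtracted.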

[11] = Metal chelating activity assessed as compound-Fe2+ complex formation at 40 uM in presence of FeSO4 after 30 mins by UV-visible spectrophotometric analysis; in short: as §3
[12] = Antioxidant activity assessed as trolox equivalent of AAPH radical scavenging activity preincubated for 10 mins followed by AAPH addition measured every 2 mins for 180 mins by ORAC-FL assay; assay type: functional
In short: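 Compound at 20 µM (diluted from 10 mM DMSO stock in 75 mM phosphate, pH 7.4) with fluorescein (0.117 µM diluted) for 10 min at 37 °C, then AAPH (40 mM solution) added. Fluorescence (ex 485/em 535) read every 2 min for 180 min. […] Triplicate wells, ≥3 runs.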

Amyloid-beta precursor protein (Homo sapiens), sequence (P05067 whole entry): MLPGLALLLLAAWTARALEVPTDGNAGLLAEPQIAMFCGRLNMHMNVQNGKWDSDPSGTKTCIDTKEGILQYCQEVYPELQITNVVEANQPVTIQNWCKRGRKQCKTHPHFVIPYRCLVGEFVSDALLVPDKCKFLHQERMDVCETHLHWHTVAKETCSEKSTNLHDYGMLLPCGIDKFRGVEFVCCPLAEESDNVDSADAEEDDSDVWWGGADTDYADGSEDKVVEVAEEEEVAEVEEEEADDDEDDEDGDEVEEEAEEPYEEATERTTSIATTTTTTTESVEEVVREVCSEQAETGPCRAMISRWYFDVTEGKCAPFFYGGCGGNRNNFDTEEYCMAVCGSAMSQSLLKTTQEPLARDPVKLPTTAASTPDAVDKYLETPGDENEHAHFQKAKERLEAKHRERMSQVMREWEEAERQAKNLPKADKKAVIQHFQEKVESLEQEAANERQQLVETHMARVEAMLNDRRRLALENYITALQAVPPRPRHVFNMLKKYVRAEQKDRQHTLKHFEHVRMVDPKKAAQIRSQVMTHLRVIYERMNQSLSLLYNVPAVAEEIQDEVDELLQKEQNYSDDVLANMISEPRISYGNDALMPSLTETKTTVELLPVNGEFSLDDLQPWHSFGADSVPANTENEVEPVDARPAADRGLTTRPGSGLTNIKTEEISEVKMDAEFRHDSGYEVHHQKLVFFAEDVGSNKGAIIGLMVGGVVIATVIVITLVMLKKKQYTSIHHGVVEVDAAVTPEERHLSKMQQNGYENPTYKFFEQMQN
Butyrylcholinesterase, sequence (Q9JKC1 whole entry): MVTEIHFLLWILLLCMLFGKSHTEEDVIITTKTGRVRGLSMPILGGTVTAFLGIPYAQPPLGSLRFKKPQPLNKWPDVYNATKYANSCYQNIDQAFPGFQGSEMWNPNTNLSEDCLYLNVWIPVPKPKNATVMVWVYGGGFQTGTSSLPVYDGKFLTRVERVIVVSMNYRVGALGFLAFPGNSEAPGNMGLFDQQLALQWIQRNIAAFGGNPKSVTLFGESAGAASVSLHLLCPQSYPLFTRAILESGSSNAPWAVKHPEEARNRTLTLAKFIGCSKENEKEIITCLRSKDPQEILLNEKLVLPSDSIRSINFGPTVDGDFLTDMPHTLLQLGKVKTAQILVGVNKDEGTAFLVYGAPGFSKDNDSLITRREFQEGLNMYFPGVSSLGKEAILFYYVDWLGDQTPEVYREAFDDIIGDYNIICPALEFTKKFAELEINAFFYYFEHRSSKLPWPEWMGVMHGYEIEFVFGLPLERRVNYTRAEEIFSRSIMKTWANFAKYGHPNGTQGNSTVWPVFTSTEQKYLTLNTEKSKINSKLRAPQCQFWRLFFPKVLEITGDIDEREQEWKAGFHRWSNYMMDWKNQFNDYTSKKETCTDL

For `C#CCN(C)Cc1cn(-c2cc(NC(=S)NCC)ncn2)cn1`, the Activity (Mus musculus [1]) was “Active”, the Papp at 12 h, 100 ug/ml (in vitro) was 3.16 ×10⁻⁶ cm/s and the Activity (Cortical neurone [2]) was “Non-Toxic”. The Activity [3] was “Active”, the IC50 [4] was > 50 µM and the Activity (Mus musculus [5]) was “Active”. The Activity (Cortical neurone [6]) was “Non-Toxic”, the Activity [7] was “Active” and the Activity (Cortical neurone [8]) was “Toxic”. The IC50 (Butyrylcholinesterase) was > 40 µM, the Activity [9] was “inactive” and the inhibition at 50 µM [10] was 20.2%. For the same compound, the Activity [11] was “inactive” and the Activity (umolequiv/umol) [12] was 1.13.
